Eleven compounds from ChEMBL document CHEMBL1250473, “Synthesis and primary cytotoxicity evaluation of new 5-benzylidene-2,4-thiazolidinedione derivatives” (2010) can be followed below.

Holding throughout (assay type): functional
The test system of test [1] is K562. Briefly: Cytotoxicity against human K562 cells after 48 hrs by SRB. Conditions: K562, 48 h; for TGI: read-out: pTGI. The essentials:
(§1)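 Cells kept in RPMI 1640 with 10% FBS and 2 mM L-glutamine, plated at 5000 cells/well and incubated 24 h at 37 °C, 5% CO2. A time-zero plate was TCA-fixed at dosing. DMSO stocks were diluted in medium into four 10-fold concentrations, 10^-4 to 10^-7 M. Exposure lasted 48 h continuously, then cells were fixed in cold TCA, stained with 0.4% SRB and eluted with 10 mM Tris. A540 was read. GI50 = [(Ti−Tz)/(C−Tz)]×100 = 50; TGI from Ti = Tz.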

Test [2] deals with PC-3. In words: Cytotoxicity against human PC3 cells after 48 hrs by SRB. Conditions: PC-3, 48 h; for TGI: read-out: pTGI. In short, it runs like this:
as §1

Test [3] deals with MCF7. Briefly: Cytotoxicity against human MCF7 cells after 48 hrs by SRB. Conditions: MCF7, 48 h; for TGI: read-out: pTGI. In short, it runs like this: as §1
The test system of test [4] is KB. In words: Cytotoxicity against human KB cells after 48 hrs by SRB. Conditions: for TGI: read-out: pTGI. The essentials: as §1
The test system of test [5] is HepG2. Briefly: Cytotoxicity against human HepG2 cells after 48 hrs by SRB. Conditions: HepG2, 48 h; for TGI: read-out: pTGI. The essentials: as §1
Test [6] is described as follows: Cytotoxicity against human Gurav cells after 48 hrs by SRB. Conditions: for TGI: read-out: pTGI. In short, it runs like this: as §1
Test [7] concerns HOP-62. In words: Cytotoxicity against human HOP62 cells after 48 hrs by SRB. Conditions: HOP-62, 48 h; for TGI: read-out: pTGI. The essentials:
as §1

For `O=C1NC(=O)/C(=C/c2ccc(OCC(=O)N3c4ccccc4Sc4ccccc43)cc2)S1`, the GI50 was over 100 µM in test [1]; 29.5 µM in test [2]; 29.5 µM in test [3]; over 100 µM in test [4]; over 100 µM in test [5]; over 100 µM in test [6] (Homo sapiens, Gurav, 48 h). Moreover, the TGI in test [1] was over 100 µM; in test [2], over 100 µM; in test [3] it was over 100 µM; in test [4], over 100 µM; in test [5], over 100 µM; in test [6] (Homo sapiens, Gurav, 48 h) it was over 100 µM.

On to `Cc1c(NC(=O)COc2ccc(/C=C3\SC(=O)NC3=O)cc2)c(=O)n(-c2ccccc2)n1C`, for which the GI50 is over 100 µM in test [1]; over 100 µM in test [2]; 0.186 µM in test [7]; over 100 µM in test [3]; over 100 µM in test [4]; over 100 µM in test [5]. In test [6] (Homo sapiens, Gurav, 48 h), this compound showed a GI50 of over 100 µM. In addition, the TGI in test [1], in test [2], in test [7], in test [3], in test [4] and in test [5] was over 100 µM throughout. In addition, the TGI in test [6] (Homo sapiens, Gurav, 48 h) is over 100 µM.

Consider `Cc1cnc(NC(=O)COc2ccc(/C=C3\SC(=O)NC3=O)cc2)s1`, for which the GI50 in test [1] is 2.24 µM; in test [7] it was 30.9 µM; in test [3] it was over 100 µM; in test [4] it was over 100 µM; in test [5], over 100 µM. Further, the TGI in test [1], in test [7], in test [3], in test [4] and in test [5] was over 100 µM in each case.

Turning to `CCCCC1=NC2(CCCC2)C(=O)N1C(=O)COc1ccc(/C=C2/SC(=O)NC2=O)cc1`, the 50% growth inhibitory concentration (GI50) in test [1] was over 100 µM; in test [2], over 100 µM; in test [7], 29.5 µM; in test [3] it was 28.2 µM; in test [4], over 100 µM; in test [5], over 100 µM. For the same compound, in test [6] (Homo sapiens, Gurav, 48 h), the GI50 was over 100 µM. Besides, the TGI in test [1], in test [2], in test [7], in test [3], in test [4] and in test [5] was over 100 µM each time. In addition, in test [6] (Homo sapiens, Gurav, 48 h), the TGI was over 100 µM.

On to `O=C(COc1ccc(/C=C2\SC(=O)NC2=O)cc1)Nc1cccc(C(F)(F)F)c1`, for which the GI50 was 0.191 µM in test [1]; 2.51 µM in test [2]; over 100 µM in test [7]; 2.24 µM in test [4]; over 100 µM in test [5]. Also, the TGI in test [1], in test [2], in test [7], in test [4] and in test [5] was over 100 µM each time.

In the case of `O=C(COc1ccc(/C=C2\SC(=O)NC2=O)cc1)Nc1nc2ccccc2s1`, the GI50 is over 100 µM in test [1]; 28.2 µM in test [2]; 25.1 µM in test [3]; over 100 µM in test [4]; over 100 µM in test [5]; over 100 µM in test [6] (Homo sapiens, Gurav, 48 h). The TGI was over 100 µM in test [1]; over 100 µM in test [2]; over 100 µM in test [3]; over 100 µM in test [4]; over 100 µM in test [5]; over 100 µM in test [6] (Homo sapiens, Gurav, 48 h).

`O=C(COc1ccc(/C=C2\SC(=O)NC2=O)cc1)Nc1ncc([N+](=O)[O-])s1`: the GI50 in test [1], in test [2], in test [7], in test [3], in test [4] and in test [5] was over 100 µM each time. In test [6] (Homo sapiens, Gurav, 48 h), this compound showed a GI50 of over 100 µM. The TGI in test [1], in test [2], in test [7], in test [3], in test [4] and in test [5] was over 100 µM throughout. The TGI in test [6] (Homo sapiens, Gurav, 48 h) is over 100 µM.

In the case of `O=C1NC(=O)/C(=C\c2ccc(OCC(=O)N3C(=O)c4ccccc4S3(=O)=O)cc2)S1`, the GI50 is 2.69 µM in test [1]; over 100 µM in test [2]; over 100 µM in test [7]; 37.2 µM in test [3]; over 100 µM in test [4]; over 100 µM in test [5]. Growth in test [6] (Homo sapiens, Gurav, 48 h) was halved (GI50) at 31.6 µM. Moreover, the TGI in test [1], in test [2], in test [7], in test [3], in test [4] and in test [5] was over 100 µM each time. In addition, in test [6] (Homo sapiens, Gurav, 48 h), the TGI is over 100 µM.

Regarding `O=C(COc1ccc(/C=C2\SC(=O)NC2=O)cc1)Nc1ccccn1`, the GI50 in test [1] was over 100 µM; in test [2], 29.5 µM; in test [7], 2.29 µM; in test [3], 29.5 µM; in test [4], over 100 µM; in test [5], over 100 µM. For the same compound, in test [6] (Homo sapiens, Gurav, 48 h), the GI50 was over 100 µM. Besides, the TGI in test [1], in test [2], in test [7], in test [3], in test [4] and in test [5] was over 100 µM each time. Besides, the TGI in test [6] (Homo sapiens, Gurav, 48 h) was over 100 µM.

Turning to `Cc1cc(NC(=O)COc2ccc(/C=C3\SC(=O)NC3=O)cc2)no1`, the GI50 was 2.75 µM in test [1]; over 100 µM in test [2]; over 100 µM in test [7]; 39.8 µM in test [3]; over 100 µM in test [4]; over 100 µM in test [5]. The same compound gave a GI50 in test [6] (Homo sapiens, Gurav, 48 h) of 38.9 µM. Moreover, the TGI in test [1], in test [2], in test [7], in test [3], in test [4] and in test [5] was over 100 µM each time. Moreover, in test [6] (Homo sapiens, Gurav, 48 h), the TGI was over 100 µM.

In the case of `COc1cccc2c1C(=O)c1c(O)c3c(c(O)c1C2=O)C[C@@](O)(C(=O)CO)C[C@@H]3O[C@H]1C[C@H](N)[C@H](O)[C@H](C)O1` [DOXORUBICIN], the concentration for 50% growth inhibition (GI50) in test [1] was 2.57 µM; in test [4] it was under 0.1 µM; in test [5] it was under 0.1 µM; in test [6], 0.107 µM; in test [6] (Homo sapiens, Gurav, 48 h) it was 0.158 µM. Further, the TGI in test [1] is over 100 µM.

Broadly, the GI50 is the concentration giving 50% growth inhibition. Low values mean more potent growth inhibition, high ones less potent growth inhibition.
